# Test results: paper PMC9893515 (Bioorganic chemistry, 2021)
# Where two headings read alike, the source gives them in different places.
# Target: T1, recombinant human TDP2 (Homo sapiens, UniProt O95551)
# T1 sequence (O95551 1-362): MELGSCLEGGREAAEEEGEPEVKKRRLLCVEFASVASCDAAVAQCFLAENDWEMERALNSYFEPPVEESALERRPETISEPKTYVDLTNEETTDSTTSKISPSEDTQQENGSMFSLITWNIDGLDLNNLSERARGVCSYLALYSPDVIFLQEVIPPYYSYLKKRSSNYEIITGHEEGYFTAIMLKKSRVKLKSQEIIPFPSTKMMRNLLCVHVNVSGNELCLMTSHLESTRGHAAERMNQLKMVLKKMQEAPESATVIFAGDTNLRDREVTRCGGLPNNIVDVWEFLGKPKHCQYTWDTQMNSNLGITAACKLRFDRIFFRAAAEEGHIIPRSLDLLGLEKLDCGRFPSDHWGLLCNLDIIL
# Assay: Recombinant TDP2 assay
# Assay type: biochemical
# Outline: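 Human recombinant TDP2 (25 pM) with 1 nM 18-mer 5'-phosphotyrosyl ssDNA, 3'-α32P-cordycepin-labelled. Reaction ran 15 min at room temperature in Tris-HCl pH 7.5, KCl, MgCl2, EDTA, DTT, BSA and Tween 20. Stopped with formamide loading buffer, then 16% denaturing PAGE and phosphorimaging densitometry of product. […] IC50 is 50% enzyme inhibition.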
SMILES,IC50,"IC50 (read-out: TDP2 inhibitory activity IC50, mean ± SD from at least three independent experiments, recombinant TDP2)"
"CCOC(=O)c1c(C)oc2c1C(=O)c1ccccc1C2=O [Compound 11, Ethyl 2-methyl-4,9-dioxo-4,9-dihydronaphtho[2,3-b]furan-3-carboxylate]",> 111 µM,–
"CCOC(=O)c1c(C)oc2c1C(=O)c1cnccc1C2=O [Compound 12, Ethyl 2-methyl-4,9-dioxo-4,9-dihydrofuro[2,3-g]isoquinoline-3-carboxylate]",32 ± 3.2 µM,–
"CCOC(=O)c1c(C)oc2c1C(=O)c1ccncc1C2=O [Compound 13, Ethyl 2-methyl-4,9-dioxo-4,9-dihydrofuro[3,2-g]isoquinoline-3-carboxylate]",> 111 µM,–
"CCOC(=O)c1c(C)oc2c1C(=O)c1nccnc1C2=O [Compound 14, Ethyl 7-methyl-5,9-dioxo-5,9-dihydrofuro[2,3-g]quinoxaline-8-carboxylate]",61 ± 43 µM,–
"CCOC(=O)c1c(C)oc2c1C(=O)c1nc3ccccc3cc1C2=O [Compound 16, Ethyl 2-methyl-4,11-dioxo-4,11-dihydrofuro[2,3-b]acridine-3-carboxylate]",> 111 µM,–
"CCOC(=O)c1c(C)oc2c1C(=O)c1nc(Cl)ccc1C2=O [Compound 19, Ethyl-6-chloro-2-methyl-4,9-dioxo-4,9-dihydrofuro[2,3-g]quinoline-3-carboxylate]",94 ± 29 µM,–
"CCOC(=O)c1c(C)oc2c1C(=O)c1ccc(Cl)nc1C2=O [Compound 20, Ethyl-7-chloro-2-methyl-4,9-dioxo-4,9-dihydrofuro[3,2-g]quinoline-3-carboxylate]",> 111 µM,–
"CCOC(=O)c1c(C)oc2c1C(=O)c1ccc(C)nc1C2=O [Compound 22, Ethyl-2,7-dimethyl-4,9-dioxo-4,9-dihydrofuro[3,2-g]quinoline-3-Carboxylate]",> 111 µM,–
"CCOC(=O)c1c(C)oc2c1C(=O)c1nc(N(C)C)ccc1C2=O [Compound 23, Ethyl-6-(dimethylamino)-2-methyl-4,9-dioxo-4,9-dihydrofuro[2,3-g]quinoline-3-carboxylate]",37 ± 7 µM,–
"CCOC(=O)c1c(C)oc2c1C(=O)c1nc(N3CCCCC3)ccc1C2=O [Compound 24, Ethyl-2-methyl-4,9-dioxo-6-(piperidin-1-yl)-4,9-dihydrofuro[2,3-g]quinoline-3-carboxylate]",44 ± 2 µM,–
"CCOC(=O)c1c(C)oc2c1C(=O)c1nc(N3CCN(C)CC3)ccc1C2=O [Compound 25, Ethyl-2-methyl-6-(4-methylpiperazin-1-yl)-4,9-dioxo-4,9-dihydrofuro[2,3-g]quinoline-3-carboxylate]",> 111 µM,–
"C#CCN(C)c1ccc2c(n1)C(=O)c1c(oc(C)c1C(=O)OCC)C2=O [Compound 26, Ethyl-2-methyl-6-(methyl(prop-2-yn-1-yl)amino)-4,9-dioxo-4,9-dihydrofuro[2,3-g]quinoline-3-carboxylate]",> 111 µM,–
"CCOC(=O)c1c(C)oc2c1C(=O)c1nc(-c3ccc(OC)cc3)ccc1C2=O [Compound 27, Ethyl6-(4-methoxyphenyl)-2-methyl-4,9-dioxo-4,9-dihydrofuro[2,3-g]quinoline-3-carboxylate]",> 111 µM,–
"CCOC(=O)c1c(C)oc2c1C(=O)c1nc(-c3ccco3)ccc1C2=O [Compound 28, Ethyl-6-(furan-2-yl)-2-methyl-4,9-dioxo-4,9-dihydrofuro[2,3-g]quinoline-3-carboxylate]",> 111 µM,–
"CCOC(=O)c1c(C)oc2c1C(=O)c1ccc(N(C)C)nc1C2=O [Compound 30, Ethyl-7-(dimethylamino)-2-methyl-4,9-dioxo-4,9-dihydrofuro[3,2-g]quinoline-3-carboxylate]",> 111 µM,–
"CCOC(=O)c1c(C)oc2c1C(=O)c1ccc(N3CCCCC3)nc1C2=O [Compound 31, Ethyl-2-methyl-4,9-dioxo-7-(piperidin-1-yl)-4,9-dihydrofuro[3,2-g]quinoline-3-carboxylate]",> 111 µM,–
"CCOC(=O)c1c(C)oc2c1C(=O)c1ncc(C)cc1C2=O [Compound 33, Ethyl-2,7-dimethyl-4,9-dioxo-4,9-dihydrofuro[2,3-g]quinoline-3-carboxylate]",> 111 µM,–
"CCOC(=O)c1c(C)oc2c1C(=O)c1nccc(-c3ccccc3[N+](=O)[O-])c1C2=O [Compound 34, Ethyl-2-methyl-8-(2-nitrophenyl)-4,9-dioxo-4,9-dihydrofuro[2,3-g]quinoline-3-carboxylate]",> 111 µM,–
"CCOC(=O)c1ccnc2c1C(=O)c1oc(C)c(C(=O)OCC)c1C2=O [Compound 35, Diethyl-2-methyl-4,9-dioxo-4,9-dihydrofuro[2,3-g]quinoline-3,8-dicarboxylate]",69 ± 3.1 µM,–
"CCOC(=O)c1c(C(C)C)oc2c1C(=O)c1cccnc1C2=O [Compound 40, Ethyl 2-isopropyl-4,9-dioxo-4,9-dihydrofuro[3,2-g]quinoline-3-carboxylate]",> 111 µM,–
"CCOC(=O)c1c(-c2ccccc2)oc2c1C(=O)c1cccnc1C2=O [Compound 42, Ethyl 4,9-dioxo-2-phenyl-4,9-dihydrofuro[3,2-g]quinoline-3-carboxylate]",47 ± 24 µM,–
"CCOC(=O)c1c(CN2CCSCC2)oc2c1C(=O)c1ncccc1C2=O [Compound 47, Ethyl 4,9-dioxo-2-(thiomorpholinomethyl)-4,9-dihydrofuro[2,3-g]quinoline3-carboxylate]",31 ± 6.4 µM,–
"CCOC(=O)c1noc2c1C(=O)c1nccnc1C2=O [Compound 52, Ethyl-4,9-dioxo-4,9-dihydroisoxazolo[4,5-g]quinoxaline-3-carboxylate]",–,9.3 ± 2.7 µM

# Next, values leading:
IC50,"IC50 (read-out: TDP2 inhibitory activity IC50, mean ± SD from at least three independent experiments, recombinant TDP2)",SMILES
21 ± 5.5 µM,–,"CCOC(=O)c1c(C)oc2c1C(=O)c1nc(C)ccc1C2=O [Compound 21, Ethyl-2,6-dimethyl-4,9-dioxo-4,9-dihydrofuro[2,3-g]quinoline-3-carboxylate]"
28 ± 1.3 µM,–,"CCOC(=O)c1c(C)oc2c1C(=O)c1nccc(CC)c1C2=O [Compound 36, Ethyl-8-ethyl-2-methyl-4,9-dioxo-4,9-dihydrofuro[2,3-g]quinoline-3-carboxylate]"
25 ± 7.7 µM,–,"CCOC(=O)c1c(C(C)C)oc2c1C(=O)c1ncccc1C2=O [Compound 39, Ethyl 2-isopropyl-4,9-dioxo-4,9-dihydrofuro[2,3-g]quinoline-3-carboxylate]"
28 ± 6.4 µM,–,"CCOC(=O)c1c(-c2ccccc2)oc2c1C(=O)c1ncccc1C2=O [Compound 41, Ethyl 4,9-dioxo-2-phenyl-4,9-dihydrofuro[2,3-g]quinoline-3-carboxylate]"
21 ± 5.5 µM,–,"CCOC(=O)c1c(CBr)oc2c1C(=O)c1ncccc1C2=O [Compound 43, Ethyl 2-(bromomethyl)-4,9-dioxo-4,9-dihydrofuro[2,3-g]quinoline-3-carboxylate]"
27 ± 2.5 µM,–,"CCOC(=O)c1c(C(Br)Br)oc2c1C(=O)c1ncccc1C2=O [Compound 44, Ethyl 2-(dibromomethyl)-4,9-dioxo-4,9-dihydrofuro[2,3-g]quinoline-3-carboxylate]"
31 ± 4.2 µM,–,"CCOC(=O)c1c(CN2CCN(C(C)=O)CC2)oc2c1C(=O)c1ncccc1C2=O [Compound 45, Ethyl 2-((4-acetylpiperazin-1-yl)methyl)-4,9-dioxo-4,9-dihydrofuro[2,3-g]qui noline-3-carboxylate]"
22 ± 6.4 µM,–,"CCOC(=O)c1c(CN2CCOCC2)oc2c1C(=O)c1ncccc1C2=O [Compound 46, Ethyl 2-(morpholinomethyl)-4,9-dioxo-4,9-dihydrofuro[2,3-g]quinoline-3-ca rboxylate]"
5.2 ± 4.1 µM,–,"CCOC(=O)c1c(C=O)oc2c1C(=O)c1ncccc1C2=O [Compound 49, Ethyl-2-formyl-4,9-dioxo-4,9-dihydrofuro[2,3-g]quinoline-3-carboxylate]"
5.4 ± 0.8 µM,–,"CCOC(=O)c1noc2c1C(=O)c1cnccc1C2=O [Compound 50, Ethyl-4,9-dioxo-4,9-dihydroisoxazolo[5,4-g]isoquinoline-3-carboxylate]"
12 ± 2.4 µM,–,"CCOC(=O)c1noc2c1C(=O)c1ccncc1C2=O [Compound 51, Ethyl 4,9-dioxo-4,9-dihydroisoxazolo[4,5-g]isoquinoline-3-carboxylate]"
3.1 ± 0.43 µM,–,"CC(C)(C)OC(=O)c1noc2c1C(=O)c1ncccc1C2=O [Compound 54, Tert-butyl 4,9-dioxo-4,9-dihydroisoxazolo[5,4-g]quinoline-3-carboxylate]"
3.3 ± 0.65 µM,–,"CC(C)(C)OC(=O)c1noc2c1C(=O)c1cccnc1C2=O [Compound 55, Tert-butyl 4,9-dioxo-4,9-dihydroisoxazolo[4,5-g]quinoline-3-carboxylate]"
15 ± 1.3 µM,–,"O=C(OCCc1ccc(Cl)cc1)c1noc2c1C(=O)c1ncccc1C2=O [Compound 56, 4-chlorophenethyl 4,9-dioxo-4,9-dihydroisoxazolo[5,4-g]quinoline-3-carboxylate]"
9.9 ± 2.2 µM,–,"O=C(OCCc1ccc(Cl)cc1)c1noc2c1C(=O)c1cccnc1C2=O [Compound 57, 4-chlorophenethyl 4,9-dioxo-4,9-dihydroisoxazolo[4,5-g]quinoline-3-carboxylate]"
14 ± 2.9 µM,–,"O=C(OCC(F)(F)F)c1noc2c1C(=O)c1cccnc1C2=O [Compound 59, 2,2,2-Trifluoroethyl 4,9-dioxo-4,9-dihydroisoxazolo[4,5-g]quinoline-3-carboxylate]"
10 ± 1.48 µM,–,"N#CCCOC(=O)c1noc2c1C(=O)c1cccnc1C2=O [Compound 60, 2-Cyanoethyl 4,9-dioxo-4,9-dihydroisoxazolo[4,5-g]quinoline-3-carboxylate]"
8.7 ± 0.54 µM,–,"O=C(OCCc1cccc(F)c1)c1noc2c1C(=O)c1cccnc1C2=O [Compound 61, 3-Fluorophenethyl 4,9-dioxo-4,9-dihydroisoxazolo[4,5-g]quinoline-3-carboxylate]"
